Source: ChEMBL document CHEMBL1133434, “Novel retinoic acid receptor alpha agonists: syntheses and evaluation of pyrazole derivatives” (Bioorg Med Chem Lett, 2000)

How the values were obtained:
[1] = target: T1, Retinoic acid receptor beta (Homo sapiens) (UniProt P10826); test: Inhibition of [3H]ATRA-Hl60 binding to Retinoic acid receptor beta relative to ATRA
T1 sequence (whole entry): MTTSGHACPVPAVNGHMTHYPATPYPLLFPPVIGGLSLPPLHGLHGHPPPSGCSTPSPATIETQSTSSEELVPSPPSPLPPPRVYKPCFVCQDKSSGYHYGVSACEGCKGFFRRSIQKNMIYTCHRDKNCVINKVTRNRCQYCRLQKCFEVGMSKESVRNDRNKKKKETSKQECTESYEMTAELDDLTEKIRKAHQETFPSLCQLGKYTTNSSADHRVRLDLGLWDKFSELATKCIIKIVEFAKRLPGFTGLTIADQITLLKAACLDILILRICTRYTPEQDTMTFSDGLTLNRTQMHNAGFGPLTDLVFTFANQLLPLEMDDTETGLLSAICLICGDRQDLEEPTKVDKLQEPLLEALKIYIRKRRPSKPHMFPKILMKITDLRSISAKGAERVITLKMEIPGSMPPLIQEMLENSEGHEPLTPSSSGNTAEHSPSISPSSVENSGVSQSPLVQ
Method in brief: (§1)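 Competitive binding at individual RAR subtypes, run with [3H]ATRA as radioligand. Affinity is given as IC50 relative to that of ATRA.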

HL-60 = test: Effective dose for induction of HL-60 cell differentiation; type: functional, Homo sapiens
Method in brief: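 HL-60 cells treated with retinoid. Differentiation scored by the CD11b marker. Activity expressed relative to ATRA, as EC30/ATRA EC30.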

[2] = target: T1, Retinoic acid receptor beta (Homo sapiens); test: Relative transcriptional activation in CV-1 cells expressing RAR beta receptor compared to ATRA; type: functional, cell-based; details: Cercopithecidae
[3] = target: T2, Retinoic acid receptor gamma (Homo sapiens) (UniProt P13631); test: Inhibition of [3H]ATRA-Hl60 binding to Retinoic acid receptor gamma relative to ATRA; Not detectable; method in brief: as §1
T2 sequence (whole entry): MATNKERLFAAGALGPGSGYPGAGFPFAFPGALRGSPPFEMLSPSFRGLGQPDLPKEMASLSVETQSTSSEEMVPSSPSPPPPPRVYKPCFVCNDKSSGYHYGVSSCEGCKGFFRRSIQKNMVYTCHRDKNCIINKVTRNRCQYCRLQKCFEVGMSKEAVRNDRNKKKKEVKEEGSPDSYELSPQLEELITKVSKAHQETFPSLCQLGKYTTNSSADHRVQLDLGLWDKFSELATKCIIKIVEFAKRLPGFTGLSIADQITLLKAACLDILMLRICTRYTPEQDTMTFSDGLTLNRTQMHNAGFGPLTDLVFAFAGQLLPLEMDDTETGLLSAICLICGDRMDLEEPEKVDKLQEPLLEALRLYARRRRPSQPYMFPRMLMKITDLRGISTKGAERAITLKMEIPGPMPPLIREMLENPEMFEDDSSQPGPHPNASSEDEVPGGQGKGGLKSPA

[4] = target: T3, Retinoic acid receptor alpha (Homo sapiens) (UniProt P10276); test: Relative transcriptional activation in CV-1 cells expressing RAR alpha receptor compared to ATRA; type: functional, cell-based; details: Cercopithecidae
T3 sequence (whole entry): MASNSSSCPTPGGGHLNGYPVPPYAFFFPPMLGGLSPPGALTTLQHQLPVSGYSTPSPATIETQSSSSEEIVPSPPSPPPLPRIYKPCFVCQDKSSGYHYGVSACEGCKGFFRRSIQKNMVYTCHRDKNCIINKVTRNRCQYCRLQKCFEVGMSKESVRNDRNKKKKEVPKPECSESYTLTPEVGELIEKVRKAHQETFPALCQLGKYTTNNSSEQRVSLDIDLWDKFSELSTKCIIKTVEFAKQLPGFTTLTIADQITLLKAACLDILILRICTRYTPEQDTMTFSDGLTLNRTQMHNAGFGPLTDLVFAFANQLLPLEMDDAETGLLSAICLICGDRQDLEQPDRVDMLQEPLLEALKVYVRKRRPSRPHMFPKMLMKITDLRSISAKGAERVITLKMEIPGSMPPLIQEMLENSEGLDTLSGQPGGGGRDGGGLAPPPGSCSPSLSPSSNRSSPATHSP

[5] = target: T2, Retinoic acid receptor gamma (Homo sapiens); test: Relative transcriptional activation in CV-1 cells expressing RAR gamma receptor compared to ATRA; type: functional, cell-based; details: Cercopithecidae
[6] = target: T2, Retinoic acid receptor gamma (Homo sapiens); test: Relative transcriptional activation in CV-1 cells expressing RAR gamma receptor compared to ATRA; Not detectable; type: functional, cell-based; details: Cercopithecidae
[7] = target: T3, Retinoic acid receptor alpha (Homo sapiens); test: Relative transcriptional activation in CV-1 cells expressing RAR alpha receptor compared to ATRA; Not detectable; type: functional, cell-based; details: Cercopithecidae
[8] = target: T1, Retinoic acid receptor beta (Homo sapiens); test: Relative transcriptional activation in CV-1 cells expressing RAR beta receptor compared to ATRA; Not detectable; type: functional, cell-based; details: Cercopithecidae
[9] = target: T1, Retinoic acid receptor beta (Homo sapiens); test: Inhibition of [3H]ATRA-Hl60 binding to Retinoic acid receptor beta relative to ATRA; Not detectable; method in brief: as §1
[10] = target: T2, Retinoic acid receptor gamma (Homo sapiens); test: Inhibition of [3H]ATRA-Hl60 binding to Retinoic acid receptor gamma relative to ATRA; method in brief: as §1

Compound | Relative IC50 [1] | ED30 (HL-60) | Relative EC30 [2] | Relative IC50 [3] | Relative EC30 [4] | Relative EC30 [5] | Relative EC30 [6] | Relative EC30 [7] | Relative EC30 [8] | Relative IC50 [9] | Relative IC50 [10]
CC(C)c1cc(-c2ccc(-c3ccc(C(=O)O)cc3)[nH]2)nn1C(C)C | 660 nM | 0.27 nM | 1.8 nM | > 1000 nM | 0.19 nM | 14 nM | – | – | – | – | –
Cc1ccc(C)c(-n2nc(-c3ccc(-c4ccc(C(=O)O)cc4)[nH]3)cc2C(C)C)c1 | – | >10000 nM | – | > 1000 nM | – | – | > 10000 nM | > 10000 nM | > 10000 nM | > 1000 nM | –
CC1=C(/C=C/C(C)=C/C=C/C(C)=C/C(=O)O)C(C)(C)CCC1 [TRETINOIN] | – | 1.5 nM | – | – | – | – | – | – | – | – | –
CC(C)c1cc(-c2ccc(-c3ccc(C(=O)O)cc3)[nH]2)nn1C(C)(C)C | 110 nM | 0.05 nM | 0.63 nM | – | 0.22 nM | 2.3 nM | – | – | – | – | 70 nM
CC(C)c1cc(-c2ccc(-c3ccc(C(=O)O)cc3)[nH]2)nn1CC(F)(F)F | – | 0.62 nM | 15 nM | > 1000 nM | 1 nM | 88 nM | – | – | – | > 1000 nM | –
